Reference: paper PMC10785272 (ACS Omega, 2023)

Assays:
A549 cell-bearing mice [1] = experiment: In vivo biodistribution; parameters: species or system mouse; details: 4 mg of Pt/kg tail vein; for ratio of platinum concentration tumor/blood / ratio of platinum concentration tumor/bone / ratio of platinum concentration tumor/kidney / ratio of platinum concentration tumor/liver / ratio of platinum concentration tumor/muscle: A549 cell-bearing mice; for platinum accumulation in tumors: ICP-MS, mean ± SD (n = 4)
Summary of the method: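 Male BALB/c nu/nu mice (5 weeks old, quarantined 1 week) received 1 × 10^7 A549 cells s.c. into the right shoulder. At 50 mm3 tumour volume, mice got 4 mg Pt/kg by tail vein in freshly prepared saline (n = 4/group). At 24 and 48 h, Pt in tumour, muscle, bone, blood, liver and kidney was measured by ICP-MS after acid digestion. Values are ng Pt/g tissue and tumour/organ concentration ratios.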

A549 cell-bearing mice [2] = experiment: In vivo assessment of antitumor effect and toxicity in A549 cell-bearing mice; parameters: species or system mouse; details: 2.7 mg of Pt/kg i.v. on days 1, 8, 15, 22; n = 6
[3] = In vitro stability of FGC-Pt in mouse plasma; format: in vitro ADME; details: 37 °C
Summary of the method: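 Test compound (2.4 mg) was mixed with purchased mouse plasma (160 µL) and held at 37 °C for 0, 2, 4 and 6 h. Each mixture was diluted with saline, filtered and analysed by HPLC on a Sugar-D column with a water/methanol linear gradient at 0.5 mL/min, with UV detection at 220 nm. Results are mean ± SD, n = 3.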

HeLa cells = experiment: In vitro cytotoxicity MTS assay with HeLa cells; format: cell-based, human; details: HeLa cell line, 48 h incubation, mean ± SD (n = 3)
Summary of the method: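 HeLa cells were grown in EMEM with 10% FBS, nonessential amino acids and sodium pyruvate at 37 °C in 5% CO2. They were seeded at 40000 cells/well and left 24 h, then exposed 48 h to freshly prepared medium holding test compound over 0–100 or 0–1000 µM. MTS was added for 3 h and absorbance read at 490 nm. IC50 was obtained by curve fitting; runs were in triplicate.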

## cis-Dichloro [(2-Fluoro-α-D-glucopylanosidyl)propane-1,3-diamine] Platinum [FGC-Pt]
A549 cell-bearing mice [1]; 24 h post-injection
  ratio of platinum concentration tumor/blood: 11.07
  ratio of platinum concentration tumor/bone: 2.93
  ratio of platinum concentration tumor/kidney: 0.29
  ratio of platinum concentration tumor/liver: 0.50
  ratio of platinum concentration tumor/muscle: 3.64
  platinum accumulation in tumors: 1058 ± 220 Pt ng/g tissue
A549 cell-bearing mice [1]; 48 h post-injection
  ratio of platinum concentration tumor/blood: 14.37
  ratio of platinum concentration tumor/bone: 3.03
  ratio of platinum concentration tumor/kidney: 0.42
  ratio of platinum concentration tumor/liver: 0.59
  ratio of platinum concentration tumor/muscle: 4.09
  platinum accumulation in tumors: 1055 ± 278 Pt ng/g tissue
A549 cell-bearing mice [2]
  toxic side effects (body weight, loss of appetite, injection site): reduces toxicity compared to that of cisplatin
[3]
  half-life in mouse plasma: approximately 2 h
HeLa cells
  IC50: 447 ± 99 µM
